Test results reported in ChEMBL document CHEMBL2424622, “Development of amino-pyrimidine inhibitors of c-Jun N-terminal kinase (JNK): kinase profiling guided optimization of a 1,2,3-benzotriazole lead” (Bioorg Med Chem Lett, 2013).

Tests used:
[1] = target: Mitogen-activated protein kinase kinase kinase 10 (Homo sapiens) (UniProt Q02779); test: Competitive binding affinity to MLK2 (unknown origin) at 10 uM in presence of ATP relative to control
[2] = system: Epidermal growth factor receptor (Homo sapiens), P00533 [G719C]; test: Competitive binding affinity to EGFR G719C mutant (unknown origin) at 10 uM in presence of ATP relative to control
Method in brief: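 In vitro ATP-site competition binding assay, part of profiling against a diverse panel of 128 kinases. Each compound was tested at a single concentration of 10 µM. Kinome selectivity was summarized as S15 selectivity scores.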

[3] = target: Mitogen-activated protein kinase kinase kinase 20 (Homo sapiens) (UniProt Q9NYL2); test: Competitive binding affinity to ZAK (unknown origin) at 10 uM in presence of ATP relative to control
[4] = target: T1, Serine/threonine-protein kinase NLK (Homo sapiens) (UniProt Q9UBE8); test: Competitive binding affinity to NLK (unknown origin) at 10 uM in presence of ATP relative to control
T1 sequence (whole entry): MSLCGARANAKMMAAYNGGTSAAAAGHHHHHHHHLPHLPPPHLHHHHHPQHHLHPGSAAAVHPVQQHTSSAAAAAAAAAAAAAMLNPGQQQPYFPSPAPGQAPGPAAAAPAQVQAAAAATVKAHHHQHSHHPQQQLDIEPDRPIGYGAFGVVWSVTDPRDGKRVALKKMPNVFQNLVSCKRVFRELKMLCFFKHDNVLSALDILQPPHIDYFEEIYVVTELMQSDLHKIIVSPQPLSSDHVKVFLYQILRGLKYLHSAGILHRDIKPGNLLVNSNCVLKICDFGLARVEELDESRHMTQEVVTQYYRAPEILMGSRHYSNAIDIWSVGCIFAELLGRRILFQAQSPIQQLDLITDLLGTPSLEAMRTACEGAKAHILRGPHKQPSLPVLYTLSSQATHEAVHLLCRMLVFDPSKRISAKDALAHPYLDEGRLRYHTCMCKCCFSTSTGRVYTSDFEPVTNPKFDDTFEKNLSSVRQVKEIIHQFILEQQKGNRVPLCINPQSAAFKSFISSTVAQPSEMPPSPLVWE

[5] = target: Citron Rho-interacting kinase (Homo sapiens, UniProt O14578); test: Competitive binding affinity to CIT (unknown origin) at 10 uM in presence of ATP relative to control
[6] = target: Activated CDC42 kinase 1 (Homo sapiens) (UniProt Q07912); test: Competitive binding affinity to TNK2 (unknown origin) at 10 uM in presence of ATP relative to control
[7] = target: T2, Ankyrin repeat and protein kinase domain-containing protein 1 (Homo sapiens) (UniProt Q8NFD2); test: Competitive binding affinity to ANKK1 (unknown origin) at 10 uM in presence of ATP relative to control
T2 sequence (whole entry): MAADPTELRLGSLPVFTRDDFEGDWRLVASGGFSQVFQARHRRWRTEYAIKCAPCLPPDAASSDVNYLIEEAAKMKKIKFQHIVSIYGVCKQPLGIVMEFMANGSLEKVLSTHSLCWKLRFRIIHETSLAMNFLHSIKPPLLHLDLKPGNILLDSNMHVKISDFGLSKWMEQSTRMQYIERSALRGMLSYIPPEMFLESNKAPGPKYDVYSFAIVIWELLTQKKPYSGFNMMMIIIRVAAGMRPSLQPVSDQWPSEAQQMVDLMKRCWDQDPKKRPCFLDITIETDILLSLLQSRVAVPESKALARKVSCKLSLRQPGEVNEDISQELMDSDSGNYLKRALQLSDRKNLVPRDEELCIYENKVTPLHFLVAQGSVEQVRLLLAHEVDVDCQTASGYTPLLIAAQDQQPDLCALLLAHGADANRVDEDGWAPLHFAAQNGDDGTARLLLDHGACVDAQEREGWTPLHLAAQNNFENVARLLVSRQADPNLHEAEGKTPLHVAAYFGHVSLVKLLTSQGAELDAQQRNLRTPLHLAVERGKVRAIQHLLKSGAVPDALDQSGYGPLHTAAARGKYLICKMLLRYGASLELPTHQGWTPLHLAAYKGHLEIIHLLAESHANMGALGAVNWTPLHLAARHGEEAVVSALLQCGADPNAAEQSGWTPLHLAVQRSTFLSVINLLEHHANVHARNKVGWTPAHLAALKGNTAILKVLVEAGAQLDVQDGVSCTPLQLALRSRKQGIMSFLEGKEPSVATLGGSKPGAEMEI

[8] = target: Mitogen-activated protein kinase 7 (Homo sapiens, UniProt Q13164); test: Competitive binding affinity to ERK5 (unknown origin) at 10 uM in presence of ATP relative to control
[9] = target: T3, Serine/threonine-protein kinase Chk1 (Homo sapiens) (UniProt O14757); test: Competitive binding affinity to CHEK1 (unknown origin) at 10 uM in presence of ATP relative to control
T3 sequence (whole entry): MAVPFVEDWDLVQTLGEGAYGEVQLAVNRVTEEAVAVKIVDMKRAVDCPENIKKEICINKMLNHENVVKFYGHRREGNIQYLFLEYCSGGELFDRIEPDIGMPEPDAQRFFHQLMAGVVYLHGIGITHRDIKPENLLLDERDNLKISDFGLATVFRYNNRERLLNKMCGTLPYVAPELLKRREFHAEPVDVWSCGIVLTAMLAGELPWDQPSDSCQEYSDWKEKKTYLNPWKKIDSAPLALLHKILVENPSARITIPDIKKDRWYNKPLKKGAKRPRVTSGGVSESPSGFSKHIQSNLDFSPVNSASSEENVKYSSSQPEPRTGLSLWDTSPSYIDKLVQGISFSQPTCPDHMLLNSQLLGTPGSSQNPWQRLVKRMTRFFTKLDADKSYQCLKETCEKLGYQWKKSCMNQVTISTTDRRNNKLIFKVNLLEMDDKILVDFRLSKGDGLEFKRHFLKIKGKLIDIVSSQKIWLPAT

Sequence of Mitogen-activated protein kinase 7 (Q13164 2-816 limits assumed): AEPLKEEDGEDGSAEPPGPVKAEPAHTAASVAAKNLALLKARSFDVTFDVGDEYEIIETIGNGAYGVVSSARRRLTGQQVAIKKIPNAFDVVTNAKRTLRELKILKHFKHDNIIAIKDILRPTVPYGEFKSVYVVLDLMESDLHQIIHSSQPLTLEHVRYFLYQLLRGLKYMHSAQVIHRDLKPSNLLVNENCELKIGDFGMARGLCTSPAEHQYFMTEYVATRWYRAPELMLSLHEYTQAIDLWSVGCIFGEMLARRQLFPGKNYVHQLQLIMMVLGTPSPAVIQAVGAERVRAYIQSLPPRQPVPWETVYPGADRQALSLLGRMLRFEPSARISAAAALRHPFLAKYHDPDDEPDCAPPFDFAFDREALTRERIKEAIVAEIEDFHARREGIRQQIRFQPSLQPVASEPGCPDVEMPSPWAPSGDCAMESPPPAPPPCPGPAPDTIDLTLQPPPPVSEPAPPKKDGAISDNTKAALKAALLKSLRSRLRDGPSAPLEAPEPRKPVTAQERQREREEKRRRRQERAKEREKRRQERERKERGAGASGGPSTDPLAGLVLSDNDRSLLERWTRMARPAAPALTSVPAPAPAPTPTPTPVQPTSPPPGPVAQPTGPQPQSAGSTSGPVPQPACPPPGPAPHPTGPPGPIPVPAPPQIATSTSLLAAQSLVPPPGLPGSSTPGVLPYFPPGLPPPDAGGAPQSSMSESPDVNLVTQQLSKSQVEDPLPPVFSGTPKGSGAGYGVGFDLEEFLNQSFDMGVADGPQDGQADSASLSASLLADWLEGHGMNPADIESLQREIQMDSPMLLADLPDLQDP
Sequence of Mitogen-activated protein kinase kinase kinase 10 (Homo sapiens) (Q02779 whole entry, looked up): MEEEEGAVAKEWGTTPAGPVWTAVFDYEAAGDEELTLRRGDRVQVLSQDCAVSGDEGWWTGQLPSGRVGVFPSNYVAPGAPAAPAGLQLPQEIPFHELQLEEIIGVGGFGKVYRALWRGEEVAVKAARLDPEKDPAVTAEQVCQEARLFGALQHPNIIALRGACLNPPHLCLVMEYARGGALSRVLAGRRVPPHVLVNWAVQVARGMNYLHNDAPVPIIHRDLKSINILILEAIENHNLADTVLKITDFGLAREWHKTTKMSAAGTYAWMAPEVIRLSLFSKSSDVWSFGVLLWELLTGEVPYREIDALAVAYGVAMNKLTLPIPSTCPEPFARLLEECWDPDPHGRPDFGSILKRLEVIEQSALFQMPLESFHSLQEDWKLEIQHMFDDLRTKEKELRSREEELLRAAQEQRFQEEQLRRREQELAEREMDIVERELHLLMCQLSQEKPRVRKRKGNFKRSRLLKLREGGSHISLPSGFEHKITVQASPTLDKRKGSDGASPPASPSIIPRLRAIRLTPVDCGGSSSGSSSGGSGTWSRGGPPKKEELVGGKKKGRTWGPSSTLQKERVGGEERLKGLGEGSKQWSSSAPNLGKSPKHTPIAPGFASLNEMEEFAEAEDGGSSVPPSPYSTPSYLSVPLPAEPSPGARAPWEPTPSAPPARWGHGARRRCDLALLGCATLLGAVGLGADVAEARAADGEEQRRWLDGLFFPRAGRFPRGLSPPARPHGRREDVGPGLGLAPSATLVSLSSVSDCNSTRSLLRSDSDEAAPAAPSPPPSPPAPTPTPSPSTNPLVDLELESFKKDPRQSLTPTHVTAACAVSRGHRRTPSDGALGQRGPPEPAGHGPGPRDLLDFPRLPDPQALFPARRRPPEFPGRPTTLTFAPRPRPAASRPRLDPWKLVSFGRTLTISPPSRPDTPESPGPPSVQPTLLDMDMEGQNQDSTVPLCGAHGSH
Sequence of Mitogen-activated protein kinase kinase kinase 20 (Homo sapiens) (Q9NYL2 2-800 limits assumed): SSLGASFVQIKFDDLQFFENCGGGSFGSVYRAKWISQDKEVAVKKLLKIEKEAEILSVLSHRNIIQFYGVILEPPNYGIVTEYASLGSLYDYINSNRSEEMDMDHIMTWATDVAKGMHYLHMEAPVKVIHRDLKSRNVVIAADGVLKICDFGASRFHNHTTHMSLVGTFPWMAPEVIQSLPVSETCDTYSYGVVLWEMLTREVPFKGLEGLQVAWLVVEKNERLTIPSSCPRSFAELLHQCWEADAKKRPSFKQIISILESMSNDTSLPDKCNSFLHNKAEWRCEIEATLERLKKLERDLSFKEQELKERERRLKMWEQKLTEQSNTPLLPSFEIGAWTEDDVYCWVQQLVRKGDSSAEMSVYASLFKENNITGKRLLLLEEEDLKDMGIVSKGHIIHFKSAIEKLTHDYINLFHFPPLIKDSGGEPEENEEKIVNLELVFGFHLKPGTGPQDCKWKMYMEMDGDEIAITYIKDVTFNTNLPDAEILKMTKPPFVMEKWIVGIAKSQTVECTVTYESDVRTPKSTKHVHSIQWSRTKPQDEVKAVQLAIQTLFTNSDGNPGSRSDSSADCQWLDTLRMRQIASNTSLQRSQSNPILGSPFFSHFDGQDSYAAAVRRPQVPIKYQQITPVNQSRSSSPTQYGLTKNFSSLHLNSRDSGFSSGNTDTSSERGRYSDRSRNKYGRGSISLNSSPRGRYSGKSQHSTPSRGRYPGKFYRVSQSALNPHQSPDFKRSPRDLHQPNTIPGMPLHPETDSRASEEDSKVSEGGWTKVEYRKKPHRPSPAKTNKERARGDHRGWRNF
Sequence of Citron Rho-interacting kinase (O14578 whole entry): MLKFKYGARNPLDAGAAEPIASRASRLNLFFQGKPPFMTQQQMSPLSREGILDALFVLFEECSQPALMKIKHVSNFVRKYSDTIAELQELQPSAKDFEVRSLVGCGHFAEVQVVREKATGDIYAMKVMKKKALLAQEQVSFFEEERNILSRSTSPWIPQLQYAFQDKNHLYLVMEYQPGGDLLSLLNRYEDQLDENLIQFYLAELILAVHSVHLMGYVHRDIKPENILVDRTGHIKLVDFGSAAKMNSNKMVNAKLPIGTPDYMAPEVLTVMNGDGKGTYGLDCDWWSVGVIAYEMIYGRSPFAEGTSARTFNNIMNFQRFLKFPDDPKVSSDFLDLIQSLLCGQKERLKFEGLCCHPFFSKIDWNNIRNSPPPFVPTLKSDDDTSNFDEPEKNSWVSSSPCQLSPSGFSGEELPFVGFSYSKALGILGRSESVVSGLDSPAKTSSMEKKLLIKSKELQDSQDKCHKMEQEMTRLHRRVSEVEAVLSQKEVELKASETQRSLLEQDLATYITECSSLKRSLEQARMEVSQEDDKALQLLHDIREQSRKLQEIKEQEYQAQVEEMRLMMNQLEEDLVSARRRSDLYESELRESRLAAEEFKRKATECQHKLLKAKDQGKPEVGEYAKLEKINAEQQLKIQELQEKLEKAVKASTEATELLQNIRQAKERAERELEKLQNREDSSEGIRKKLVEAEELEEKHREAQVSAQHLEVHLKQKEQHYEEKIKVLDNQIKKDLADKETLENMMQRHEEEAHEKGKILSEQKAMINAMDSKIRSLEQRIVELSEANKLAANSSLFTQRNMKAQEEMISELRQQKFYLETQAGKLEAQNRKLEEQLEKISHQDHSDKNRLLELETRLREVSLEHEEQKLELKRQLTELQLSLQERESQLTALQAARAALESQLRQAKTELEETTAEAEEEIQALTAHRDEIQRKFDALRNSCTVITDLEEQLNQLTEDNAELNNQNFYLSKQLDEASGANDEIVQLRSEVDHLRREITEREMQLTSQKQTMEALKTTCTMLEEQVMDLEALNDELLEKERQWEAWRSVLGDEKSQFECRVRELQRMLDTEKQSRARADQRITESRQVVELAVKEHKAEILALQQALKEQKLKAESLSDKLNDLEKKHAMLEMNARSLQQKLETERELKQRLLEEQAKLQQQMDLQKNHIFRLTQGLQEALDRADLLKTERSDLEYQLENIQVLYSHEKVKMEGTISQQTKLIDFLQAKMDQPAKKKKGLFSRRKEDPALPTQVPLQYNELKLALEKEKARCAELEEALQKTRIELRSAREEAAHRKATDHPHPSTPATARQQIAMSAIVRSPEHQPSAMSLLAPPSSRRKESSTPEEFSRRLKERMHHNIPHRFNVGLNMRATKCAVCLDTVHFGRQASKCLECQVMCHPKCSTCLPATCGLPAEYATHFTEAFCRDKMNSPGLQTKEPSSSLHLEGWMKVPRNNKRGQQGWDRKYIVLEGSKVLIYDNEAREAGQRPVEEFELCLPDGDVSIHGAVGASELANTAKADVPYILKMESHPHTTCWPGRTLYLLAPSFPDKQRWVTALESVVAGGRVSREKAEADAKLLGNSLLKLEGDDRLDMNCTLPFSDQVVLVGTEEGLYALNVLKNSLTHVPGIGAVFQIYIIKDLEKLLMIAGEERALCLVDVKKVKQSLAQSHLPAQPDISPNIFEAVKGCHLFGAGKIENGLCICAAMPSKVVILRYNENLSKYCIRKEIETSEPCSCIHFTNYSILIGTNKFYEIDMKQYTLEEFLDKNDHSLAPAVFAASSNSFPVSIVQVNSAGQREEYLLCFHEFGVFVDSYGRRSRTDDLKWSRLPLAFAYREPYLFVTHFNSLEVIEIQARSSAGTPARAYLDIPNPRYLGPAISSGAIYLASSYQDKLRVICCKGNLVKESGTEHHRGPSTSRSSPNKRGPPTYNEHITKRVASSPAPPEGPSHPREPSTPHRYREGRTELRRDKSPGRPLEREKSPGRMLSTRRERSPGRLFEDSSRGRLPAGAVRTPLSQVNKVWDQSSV

| SMILES | inhibition [1] [%] | inhibition [2] [%] | inhibition [3] [%] | inhibition [4] [%] | inhibition [5] [%] | inhibition [6] [%] | inhibition [7] [%] | inhibition [8] [%] | inhibition [9] [%] |
| --- | --- | --- | --- | --- | --- | --- | --- | --- | --- |
| O[C@H]1CC[C@H](Nc2nccc(-n3nnc4ccccc43)n2)CC1 | < 50 | < 50 | 76 | < 50 | 98 | < 50 | 69 | 100 | < 50 |
| CS(=O)(=O)CCCOc1cccc2c1ccn2-c1ccnc(N[C@H]2CC[C@H](C(=O)N3CCC(O)CC3)CC2)n1 | – | – | – | – | > 85 | – | – | > 85 | – |
| O[C@H]1CC[C@H](Nc2nccc(-n3ncc4ccccc43)n2)CC1 | < 50 | < 50 | < 50 | < 50 | 75 | < 50 | < 50 | 79 | < 50 |
| O[C@H]1CC[C@H](Nc2nccc(-c3n[nH]c4ccccc34)n2)CC1 | – | < 50 | – | 90 | – | < 50 | – | – | – |
| O[C@H]1CC[C@H](Nc2nccc(-n3ccc4ccccc43)n2)CC1 | < 50 | < 50 | < 50 | < 50 | 79 | < 50 | < 50 | < 50 | < 50 |
